Test results from ChEMBL document CHEMBL3352121, “Modulation of Activity Profiles for Largazole-Based HDAC Inhibitors through Alteration of Prodrug Properties” (ACS Med Chem Lett, 2014).
Activity calls are given as the source filed them. No cut-off for these calls is given here.

Columns and labels:
[1] = target: T1, Polyamine deacetylase HDAC10 (Homo sapiens, UniProt Q969S8); assay: Inhibition of HDAC10 (unknown origin) incubated for 30 mins in presence of BSA and DTT by fluorescence assay
T1 sequence (Q969S8 whole entry): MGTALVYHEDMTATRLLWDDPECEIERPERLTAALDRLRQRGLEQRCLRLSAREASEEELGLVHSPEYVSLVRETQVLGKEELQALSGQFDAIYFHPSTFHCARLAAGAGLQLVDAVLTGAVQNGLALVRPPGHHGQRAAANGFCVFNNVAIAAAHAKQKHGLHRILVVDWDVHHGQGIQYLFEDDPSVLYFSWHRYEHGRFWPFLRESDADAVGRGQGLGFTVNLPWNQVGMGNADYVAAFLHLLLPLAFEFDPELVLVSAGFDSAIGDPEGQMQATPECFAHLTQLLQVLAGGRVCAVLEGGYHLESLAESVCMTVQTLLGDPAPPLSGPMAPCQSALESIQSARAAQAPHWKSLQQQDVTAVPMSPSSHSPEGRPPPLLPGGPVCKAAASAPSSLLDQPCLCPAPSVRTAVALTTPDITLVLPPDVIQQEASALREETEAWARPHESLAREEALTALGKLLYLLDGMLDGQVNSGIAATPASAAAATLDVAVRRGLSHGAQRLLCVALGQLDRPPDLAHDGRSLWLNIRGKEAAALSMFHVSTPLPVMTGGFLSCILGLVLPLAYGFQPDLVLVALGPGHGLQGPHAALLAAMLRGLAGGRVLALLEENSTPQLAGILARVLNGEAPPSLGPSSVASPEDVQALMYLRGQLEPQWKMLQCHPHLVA
Outline: (§1)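 Purified HDAC isoforms were tested up to a maximum of 1 μM. IC50 values are averages of duplicate experiments. Disulfide compounds were pretreated with DTT to reduce the disulfide bond.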

Histone deacetylase 9 = Histone deacetylase 9 (Homo sapiens, UniProt Q9UKV0); assay: Inhibition of HDAC9 (unknown origin) at 1 uM incubated for 30 mins in presence of BSA and DTT by fluorescence assay; outline: as §1
Histone deacetylase 9, sequence (Q9UKV0 whole entry): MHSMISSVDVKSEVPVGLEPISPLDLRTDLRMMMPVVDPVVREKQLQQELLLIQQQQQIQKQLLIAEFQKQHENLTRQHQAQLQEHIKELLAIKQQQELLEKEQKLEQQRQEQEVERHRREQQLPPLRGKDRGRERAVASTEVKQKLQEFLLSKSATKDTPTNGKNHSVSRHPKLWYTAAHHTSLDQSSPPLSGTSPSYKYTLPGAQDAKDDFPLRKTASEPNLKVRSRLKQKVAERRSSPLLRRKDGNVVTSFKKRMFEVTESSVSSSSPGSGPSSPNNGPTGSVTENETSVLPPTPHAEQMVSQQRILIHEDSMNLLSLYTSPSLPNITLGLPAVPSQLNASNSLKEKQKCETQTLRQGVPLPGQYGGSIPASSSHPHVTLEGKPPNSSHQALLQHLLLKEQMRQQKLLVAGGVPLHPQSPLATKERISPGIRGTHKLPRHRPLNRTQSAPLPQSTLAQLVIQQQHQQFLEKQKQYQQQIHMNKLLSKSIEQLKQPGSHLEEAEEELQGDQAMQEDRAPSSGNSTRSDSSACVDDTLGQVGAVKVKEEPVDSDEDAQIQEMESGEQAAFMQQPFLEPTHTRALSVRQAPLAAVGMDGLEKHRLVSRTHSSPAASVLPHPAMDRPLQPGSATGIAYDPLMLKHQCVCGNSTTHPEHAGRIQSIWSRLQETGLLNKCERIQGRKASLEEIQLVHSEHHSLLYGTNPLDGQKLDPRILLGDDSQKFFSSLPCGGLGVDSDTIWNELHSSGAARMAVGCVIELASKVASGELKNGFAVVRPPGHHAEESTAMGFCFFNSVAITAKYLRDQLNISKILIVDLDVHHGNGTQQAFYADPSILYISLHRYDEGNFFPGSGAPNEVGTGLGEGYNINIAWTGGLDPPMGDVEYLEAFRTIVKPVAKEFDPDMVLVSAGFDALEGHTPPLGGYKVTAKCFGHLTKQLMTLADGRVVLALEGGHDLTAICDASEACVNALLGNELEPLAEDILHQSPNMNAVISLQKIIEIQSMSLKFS

Histone deacetylase 1 = Histone deacetylase 1 (Homo sapiens, UniProt Q13547); assay: Inhibition of HDAC1 (unknown origin) incubated for 30 mins in presence of BSA and DTT by fluorescence assay
Histone deacetylase 1, sequence (Q13547 whole entry): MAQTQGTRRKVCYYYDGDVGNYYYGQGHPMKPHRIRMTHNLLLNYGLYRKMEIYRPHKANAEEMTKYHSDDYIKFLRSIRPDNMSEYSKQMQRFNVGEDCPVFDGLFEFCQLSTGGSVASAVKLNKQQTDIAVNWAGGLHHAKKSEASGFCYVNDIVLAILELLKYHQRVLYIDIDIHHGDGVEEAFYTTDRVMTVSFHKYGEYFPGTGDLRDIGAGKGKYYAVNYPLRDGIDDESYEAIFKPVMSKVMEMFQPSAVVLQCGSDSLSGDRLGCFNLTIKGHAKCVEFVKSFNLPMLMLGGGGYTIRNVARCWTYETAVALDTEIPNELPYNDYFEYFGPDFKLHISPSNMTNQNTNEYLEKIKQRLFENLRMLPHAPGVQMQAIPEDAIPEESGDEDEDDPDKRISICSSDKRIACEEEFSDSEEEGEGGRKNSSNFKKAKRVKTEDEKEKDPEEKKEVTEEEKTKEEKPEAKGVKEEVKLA

[2] = target: T2, Histone deacetylase 8 (Homo sapiens) (UniProt Q9BY41); assay: Inhibition of HDAC8 (unknown origin) at 1 uM incubated for 30 mins in presence of BSA and DTT by fluorescence assay; outline: as §1
T2 sequence (whole entry): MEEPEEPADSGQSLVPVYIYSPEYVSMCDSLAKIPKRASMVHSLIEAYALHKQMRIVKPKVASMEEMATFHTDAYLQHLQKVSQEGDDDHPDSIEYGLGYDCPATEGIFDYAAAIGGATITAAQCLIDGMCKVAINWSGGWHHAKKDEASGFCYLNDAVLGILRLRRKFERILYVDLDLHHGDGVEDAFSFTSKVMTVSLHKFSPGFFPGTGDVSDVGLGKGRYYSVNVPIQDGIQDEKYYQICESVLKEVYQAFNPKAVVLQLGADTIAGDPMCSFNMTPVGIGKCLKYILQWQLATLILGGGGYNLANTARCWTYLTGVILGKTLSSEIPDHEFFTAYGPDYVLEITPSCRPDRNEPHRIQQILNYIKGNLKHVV

[3] = target: T3, Protein deacetylase HDAC6 (Homo sapiens) (UniProt Q9UBN7); details: 1 uM
T3 sequence (whole entry): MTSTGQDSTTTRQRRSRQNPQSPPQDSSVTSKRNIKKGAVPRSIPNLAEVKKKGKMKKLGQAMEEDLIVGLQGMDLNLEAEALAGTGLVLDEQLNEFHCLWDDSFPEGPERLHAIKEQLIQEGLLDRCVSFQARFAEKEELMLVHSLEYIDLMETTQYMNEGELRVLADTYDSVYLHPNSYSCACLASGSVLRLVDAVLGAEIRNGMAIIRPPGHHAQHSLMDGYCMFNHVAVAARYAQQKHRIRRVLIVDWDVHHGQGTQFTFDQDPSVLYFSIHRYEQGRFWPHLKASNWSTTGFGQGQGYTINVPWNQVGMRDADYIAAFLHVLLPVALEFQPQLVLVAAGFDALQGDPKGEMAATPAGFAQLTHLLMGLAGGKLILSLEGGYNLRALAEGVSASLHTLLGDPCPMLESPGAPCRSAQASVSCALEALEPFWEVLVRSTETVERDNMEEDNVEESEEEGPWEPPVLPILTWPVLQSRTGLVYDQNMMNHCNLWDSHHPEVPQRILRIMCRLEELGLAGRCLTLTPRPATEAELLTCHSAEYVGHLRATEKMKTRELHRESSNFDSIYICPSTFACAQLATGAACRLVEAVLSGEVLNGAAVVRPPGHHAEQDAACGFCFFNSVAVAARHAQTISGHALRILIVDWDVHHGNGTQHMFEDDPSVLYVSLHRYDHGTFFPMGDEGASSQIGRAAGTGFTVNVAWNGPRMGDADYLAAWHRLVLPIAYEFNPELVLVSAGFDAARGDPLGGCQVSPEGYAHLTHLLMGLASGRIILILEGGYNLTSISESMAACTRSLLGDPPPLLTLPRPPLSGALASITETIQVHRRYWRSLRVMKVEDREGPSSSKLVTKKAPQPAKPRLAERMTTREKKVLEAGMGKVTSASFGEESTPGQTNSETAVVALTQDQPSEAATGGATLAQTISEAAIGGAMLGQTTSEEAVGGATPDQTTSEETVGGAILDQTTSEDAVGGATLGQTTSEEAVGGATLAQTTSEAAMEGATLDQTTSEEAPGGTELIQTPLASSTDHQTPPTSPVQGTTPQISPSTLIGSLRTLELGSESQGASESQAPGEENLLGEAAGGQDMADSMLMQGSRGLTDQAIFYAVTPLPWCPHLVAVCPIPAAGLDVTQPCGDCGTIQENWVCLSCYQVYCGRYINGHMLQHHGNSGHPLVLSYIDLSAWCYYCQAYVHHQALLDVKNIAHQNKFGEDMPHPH

Histone deacetylase 5 = Histone deacetylase 5 (Homo sapiens, UniProt Q9UQL6); assay: Inhibition of HDAC5 (unknown origin) at 1 uM incubated for 30 mins in presence of BSA and DTT by fluorescence assay; outline: as §1
Histone deacetylase 5, sequence (Q9UQL6 whole entry): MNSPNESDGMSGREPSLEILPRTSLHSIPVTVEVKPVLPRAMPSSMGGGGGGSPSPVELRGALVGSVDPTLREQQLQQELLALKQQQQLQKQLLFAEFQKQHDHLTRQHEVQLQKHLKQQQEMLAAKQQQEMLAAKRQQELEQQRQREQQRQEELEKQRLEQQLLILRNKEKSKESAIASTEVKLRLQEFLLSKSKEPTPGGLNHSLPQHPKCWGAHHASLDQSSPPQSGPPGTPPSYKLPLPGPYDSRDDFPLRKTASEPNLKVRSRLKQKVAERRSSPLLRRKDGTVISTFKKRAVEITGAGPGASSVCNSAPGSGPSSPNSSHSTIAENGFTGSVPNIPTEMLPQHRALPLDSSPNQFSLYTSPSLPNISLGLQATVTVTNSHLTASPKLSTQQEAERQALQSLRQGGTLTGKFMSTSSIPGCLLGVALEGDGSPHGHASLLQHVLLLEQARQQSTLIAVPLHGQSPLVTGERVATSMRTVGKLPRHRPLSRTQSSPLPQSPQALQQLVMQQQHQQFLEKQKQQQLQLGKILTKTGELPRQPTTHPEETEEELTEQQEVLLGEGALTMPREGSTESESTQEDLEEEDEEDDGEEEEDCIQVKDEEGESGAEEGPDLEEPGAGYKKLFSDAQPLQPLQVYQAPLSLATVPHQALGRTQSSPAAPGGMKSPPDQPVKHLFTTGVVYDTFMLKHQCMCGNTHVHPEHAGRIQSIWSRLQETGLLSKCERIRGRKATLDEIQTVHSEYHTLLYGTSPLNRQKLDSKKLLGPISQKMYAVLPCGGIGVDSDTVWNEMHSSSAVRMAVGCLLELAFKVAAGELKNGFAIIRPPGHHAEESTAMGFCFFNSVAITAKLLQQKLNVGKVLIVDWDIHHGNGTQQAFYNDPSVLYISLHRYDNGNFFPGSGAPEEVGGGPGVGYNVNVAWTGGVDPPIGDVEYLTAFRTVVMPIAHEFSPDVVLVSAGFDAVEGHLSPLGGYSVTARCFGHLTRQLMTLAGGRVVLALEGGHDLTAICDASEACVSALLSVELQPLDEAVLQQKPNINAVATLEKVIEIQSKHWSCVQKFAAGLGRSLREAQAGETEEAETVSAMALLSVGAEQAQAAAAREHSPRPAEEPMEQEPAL

[4] = target: T4, Histone deacetylase 7 (Homo sapiens) (UniProt Q8WUI4); assay: Inhibition of HDAC7 (unknown origin) at 1 uM incubated for 30 mins in presence of BSA and DTT by fluorescence assay; outline: as §1
T4 sequence (whole entry): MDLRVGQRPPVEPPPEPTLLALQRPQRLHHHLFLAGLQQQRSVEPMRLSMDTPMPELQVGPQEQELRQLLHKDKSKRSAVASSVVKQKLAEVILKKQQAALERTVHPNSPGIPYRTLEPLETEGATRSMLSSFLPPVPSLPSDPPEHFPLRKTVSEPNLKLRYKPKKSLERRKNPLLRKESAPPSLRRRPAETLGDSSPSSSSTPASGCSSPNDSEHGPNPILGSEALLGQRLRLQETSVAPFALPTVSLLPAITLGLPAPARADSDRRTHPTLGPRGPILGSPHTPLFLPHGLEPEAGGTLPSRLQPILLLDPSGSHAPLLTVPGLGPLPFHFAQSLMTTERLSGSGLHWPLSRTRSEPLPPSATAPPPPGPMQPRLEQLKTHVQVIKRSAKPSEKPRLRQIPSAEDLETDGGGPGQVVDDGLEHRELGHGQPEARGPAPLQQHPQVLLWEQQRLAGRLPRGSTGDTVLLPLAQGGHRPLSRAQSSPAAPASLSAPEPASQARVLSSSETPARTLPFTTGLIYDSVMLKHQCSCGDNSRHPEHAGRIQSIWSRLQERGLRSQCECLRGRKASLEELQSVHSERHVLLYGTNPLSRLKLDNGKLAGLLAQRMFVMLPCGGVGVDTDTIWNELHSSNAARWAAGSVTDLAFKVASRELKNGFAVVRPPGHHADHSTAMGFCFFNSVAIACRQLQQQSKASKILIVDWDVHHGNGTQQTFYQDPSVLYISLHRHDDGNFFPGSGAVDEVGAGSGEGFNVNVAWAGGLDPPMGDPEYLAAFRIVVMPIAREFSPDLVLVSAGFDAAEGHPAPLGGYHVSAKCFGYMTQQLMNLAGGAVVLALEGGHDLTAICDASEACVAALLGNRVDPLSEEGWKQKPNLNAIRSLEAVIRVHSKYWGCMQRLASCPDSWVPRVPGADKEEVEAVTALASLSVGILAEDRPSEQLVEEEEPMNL

HCT-116 [5] = assay: In vivo inhibition of HDAC in tumor of human HCT116 cells xenografted nu/nu mouse assessed as increase in histone hyperacetylation at 50 mg/kg, ip after 4 hrs by immunoblotting method; format: functional, organism-based; design: dose 50 mg/kg
Outline: (§2)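 HCT116 xenograft mice were dosed intraperitoneally at 10 or 50 mg/kg. Tumors were excised after 4, 12 and 24 h, n = 2. Histone hyperacetylation in tumor tissue was assessed by immunoblotting.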

[6] = Drug metabolism in human HCT116 cells protein lysate solution assessed as largazole thiol formation at 25 ug/mL after 30 mins by HPLC-MS method; format: ADME, cell-based; details: hct-116, 0.5 h
HCT-116 [7] = assay: In vivo inhibition of HDAC in tumor of human HCT116 cells xenografted nu/nu mouse assessed as increase in histone hyperacetylation at 50 mg/kg, ip after 4 to 24 hrs by immunoblotting method; format: functional, organism-based; design: dose 50 mg/kg; outline: as §2
[8] = target: Histone deacetylase (Homo sapiens) (UniProt Q13547+O15379+Q9UBN7+Q92769+Q9UQL6+Q8WUI4+Q9BY41+Q96DB2+P56524+Q9UKV0+Q969S8); assay: Inhibition of HDAC in human HCT116 cells assessed as increase in histone H3 (Lys9/14) hyperacetylation after 8 to 24 hrs by immunoblotting method; format: cell-based; details: HCT-116
Outline: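 HCT116 cells were treated across a dose range. Cellular HDAC inhibition was read as histone H3 (Lys9/14) hyperacetylation by immunoblot at 8 and 24 h post-treatment.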

HCT-116 [9] = assay: In vivo inhibition of HDAC in tumor of human HCT116 cells xenografted nu/nu mouse assessed as increase in histone hyperacetylation at 50 mg/kg, po after 4 to 12 hrs by immunoblotting method; format: functional, organism-based; design: dose 50 mg/kg
Outline: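 Mice bearing HCT116 xenografts were dosed intraperitoneally at 10 or 50 mg/kg, or orally at 50 mg/kg. Tumors were excised at 4, 12 and 24 h. Histone hyperacetylation in the tumors was assessed by immunoblot, n = 2.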

HCT-116 [10] = assay: In vivo inhibition of HDAC in tumor of human HCT116 cells xenografted nu/nu mouse assessed as increase in histone hyperacetylation at 10 mg/kg, ip after 4 to 24 hrs by immunoblotting method; format: functional, organism-based; design: dose 10 mg/kg; outline: as §2
[11] = Drug metabolism in tumor of human HCT116 cells xenografted nu/nu mouse assessed largazole thiol formation at 50 mg/kg, po by HPLC-MS method; details: in vivo
[12] = Drug metabolism in tumor of human HCT116 cells xenografted nu/nu mouse assessed as time for maximum largazole thiol level at 50 mg/kg, ip by HPLC-MS method; format: ADME, organism-based, Neoplasm, HCT-116; design: dose 50 mg/kg, route intraperitoneal; details: in vivo
Serum = assay: Drug metabolism in mouse serum assessed as largazole thiol formation after 0.25 to 1440 mins by HPLC-MS method; format: ADME, cell-free
[13] = Drug metabolism in tumor of human HCT116 cells xenografted nu/nu mouse assessed as time for maximum largazole thiol level at 10 mg/kg, ip by HPLC-MS method; format: ADME, organism-based, Neoplasm, HCT-116; design: dose 10 mg/kg, route intraperitoneal; details: in vivo

IC50 [1] [pM]	inhibition (Histone deacetylase 9) [%]	IC50 (Histone deacetylase 1) [pM]	inhibition [2] [%]	inhibition [3] [%]	inhibition (Histone deacetylase 5) [%]	inhibition [4] [%]	Structure (SMILES)	inhibition (HCT-116 [5])	Drug metabolism [6]	inhibition (HCT-116 [7])	inhibition [8]	inhibition (HCT-116 [9])	inhibition (HCT-116 [10])	Drug metabolism [11]	Tmax [12] [h]	Drug metabolism (Serum)	Tmax [13] [h]
900	45	800	36	45	22	34	C/C=C1\NC(=O)[C@H]2CSSCC/C=C/[C@H](CC(=O)N[C@H](C(C)C)C(=O)N2)OC(=O)[C@H](C(C)C)NC1=O [ROMIDEPSIN]										
							CCCCCCCC(=O)SCC/C=C/[C@@H]1CC(=O)NCc2nc(cs2)C2=N[C@@](C)(CS2)C(=O)N[C@@H](C(C)C)C(=O)O1 [LARGAZOLE]	Active	metabolite_detected	Active	Dose-dependent effect	Active	Active	metabolite_detected	4	metabolite_detected	4
